Values after ≈ are worked out from the molar mass of the structure shown.
Columns and labels:
[1] = Chemical stability of the compound; type: physicochemical
[2] = AUC (0 to 72 hrs) in Beagle dog at 20 mg/kg, po; type: ADME, organism-based, Canis lupus familiaris; parameters: time < 72 hr, dose 20 mg/kg, route oral; settings: plasma
[3] = Octanol-water partition coefficient, log P of the compound by shake-flask method; type: physicochemical
How it was run: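 Octanol-water partition coefficient measured by the shake-flask method.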

[4] = AUC (0 to infinity) in CD-1 mouse plasma at 40 mg/kg, po; type: ADME, organism-based; parameters: dose 40 mg/kg, route oral, time infinity
How it was run: (§1)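 CD-1 mice given a single oral dose of 40 mg/kg, suspended in 0.5% carboxymethylcellulose/0.08% Tween 80 in water. Plasma and lung samples quantified by LC-MS/MS. AUC extrapolated to infinity. Lung/plasma ratio is lung AUC divided by plasma AUC.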

[5] = Kinetic solubility of the compound in water at pH 7 by HPLC analysis; type: physicochemical; settings: read-out: Kinetic_solubility
[6] = Half life in Beagle dog at 2 mg/kg, iv; type: ADME, organism-based, Canis lupus familiaris; parameters: dose 2 mg/kg, route intravenous; settings: in vivo
[7] = Oral bioavailability in Sprague-Dawley rat at 20 mg/kg; type: ADME, organism-based; settings: in vivo
[8] = Tmax in Sprague-Dawley rat at 20 mg/kg, po; type: ADME, organism-based; parameters: dose 20 mg/kg, route oral; settings: in vivo
[9] = AUC (0 to 72 hrs) in high fat diet fed Beagle dog at 20 mg/kg, po; type: ADME, organism-based, Canis lupus familiaris; parameters: time < 72 hr, dose 20 mg/kg, route oral; settings: plasma
[10] = Thermodynamic solubility of the compound at pH 7.4; type: physicochemical; settings: buffer, read-out: Therm_solubility
Salmonella typhimurium [11] = assay: Induction of mutagenesis in Salmonella Typhimurium TA98 in absence of rat liver S9 fraction by Ames test; type: toxicity, organism-based; settings: salmonella enterica subsp. enterica serovar typhimurium
How it was run: (§2)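 MicroAmes reverse mutation screen in Salmonella TA98 and TA100, preincubated with and without rat liver S9, at 0.25-250 μg/well.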

[12] = Cmax in high fat diet fed Beagle dog at 20 mg/kg, po; type: ADME, organism-based, Canis lupus familiaris; parameters: dose 20 mg/kg, route oral; settings: in vivo
[13] = target: Voltage-gated inwardly rectifying potassium channel KCNH2 (Homo sapiens, UniProt Q12809); assay: Inhibition of human Erg expressed in HEK293 cells by FAST patch clamp analysis; type: cell-based
Voltage-gated inwardly rectifying potassium channel KCNH2, sequence (Q12809 whole entry): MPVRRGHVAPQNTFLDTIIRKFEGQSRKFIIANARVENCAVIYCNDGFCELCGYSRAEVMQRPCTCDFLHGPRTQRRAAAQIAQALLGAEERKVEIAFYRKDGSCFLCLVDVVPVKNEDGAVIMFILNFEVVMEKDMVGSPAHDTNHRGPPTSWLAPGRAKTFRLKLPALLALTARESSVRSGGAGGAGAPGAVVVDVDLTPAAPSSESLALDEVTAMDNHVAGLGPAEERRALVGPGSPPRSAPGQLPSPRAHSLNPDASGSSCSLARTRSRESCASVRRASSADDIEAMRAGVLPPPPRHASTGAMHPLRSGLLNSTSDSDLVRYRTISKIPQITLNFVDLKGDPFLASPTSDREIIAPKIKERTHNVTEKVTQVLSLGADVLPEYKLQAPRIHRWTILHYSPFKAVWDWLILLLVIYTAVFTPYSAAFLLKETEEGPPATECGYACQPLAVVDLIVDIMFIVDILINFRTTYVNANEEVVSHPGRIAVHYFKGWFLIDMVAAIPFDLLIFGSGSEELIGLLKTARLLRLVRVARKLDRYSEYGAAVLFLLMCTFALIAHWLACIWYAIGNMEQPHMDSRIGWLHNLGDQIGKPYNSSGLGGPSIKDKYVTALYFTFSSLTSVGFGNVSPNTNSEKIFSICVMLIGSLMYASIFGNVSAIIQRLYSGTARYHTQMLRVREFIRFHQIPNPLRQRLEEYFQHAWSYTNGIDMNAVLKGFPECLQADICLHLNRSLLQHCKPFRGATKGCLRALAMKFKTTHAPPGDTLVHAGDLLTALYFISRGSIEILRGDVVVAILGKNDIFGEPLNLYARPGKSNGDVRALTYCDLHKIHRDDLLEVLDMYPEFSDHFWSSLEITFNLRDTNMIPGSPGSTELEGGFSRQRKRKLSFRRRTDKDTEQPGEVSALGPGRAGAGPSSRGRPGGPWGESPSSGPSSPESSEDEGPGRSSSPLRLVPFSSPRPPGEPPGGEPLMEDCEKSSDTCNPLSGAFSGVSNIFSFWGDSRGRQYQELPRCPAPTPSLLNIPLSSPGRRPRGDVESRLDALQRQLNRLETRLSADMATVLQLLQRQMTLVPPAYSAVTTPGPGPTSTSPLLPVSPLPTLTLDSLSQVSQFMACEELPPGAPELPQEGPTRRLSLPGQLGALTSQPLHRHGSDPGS

[14] = Half life in high fat diet fed Beagle dog at 20 mg/kg, po; type: ADME, organism-based, Canis lupus familiaris; parameters: dose 20 mg/kg, route oral; settings: in vivo
[15] = Thermodynamic solubility of the compound at pH 1; type: physicochemical; settings: buffer, read-out: Therm_solubility
[16] = Half life in CD-1 mouse lung at 40 mg/kg, po; type: ADME, organism-based; parameters: dose 40 mg/kg, route oral; how it was run: as §1
[17] = tested on: Mycobacterium tuberculosis; assay: Antimicrobial activity against Mycobacterium tuberculosis infected in BALB/c mouse assessed as fold reduction in lung CFU at 100 mg/kg, po administered 11 days after post infection qd for 5 days per week for 3 weeks relative to PA-824; type: functional
How it was run: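 Groups of 7 M. tb-infected BALB/c mice dosed orally at 100 mg/kg daily, 5 days/week for 3 weeks, starting on day 11 postinfection. Readout is the average lung CFU reduction in treated mice divided by the average CFU reduction in mice given the reference nitroimidazooxazine.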

Salmonella typhimurium [18] = assay: Induction of mutagenesis in Salmonella Typhimurium TA98 in presence of rat liver S9 fraction by Ames test; type: toxicity, organism-based; settings: salmonella enterica subsp. enterica serovar typhimurium; how it was run: as §2
[19] = AUC (0 to 72 hrs) in Beagle dog at 2 mg/kg, iv; type: ADME, organism-based, Canis lupus familiaris; parameters: time < 72 hr, dose 2 mg/kg, route intravenous; settings: plasma
[20] = Metabolic stability of the compound in CD-1 mouse liver microsomes assessed as compound remaining after 1 hr; type: ADME, Microsome; settings: read-out: Stability
How it was run: (§3)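 Pooled human or CD-1 mouse liver microsomes incubated with compound for 1 h. Percentage of compound remaining calculated from analyte/internal standard peak area ratios.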

[21] = Half life in CD-1 mouse plasma at 40 mg/kg, po; type: ADME, organism-based; parameters: dose 40 mg/kg, route oral; how it was run: as §1
[22] = Tmax in Beagle dog at 2 mg/kg, iv; type: ADME, organism-based, Canis lupus familiaris; parameters: dose 2 mg/kg, route intravenous; settings: in vivo
[23] = AUC (0 to 24 hrs) in Sprague-Dawley rat at 20 mg/kg, po; type: ADME, organism-based; parameters: time < 24 hr, dose 20 mg/kg, route oral; settings: plasma
[24] = Cmax in Sprague-Dawley rat at 20 mg/kg, po; type: ADME, organism-based; parameters: dose 20 mg/kg, route oral; settings: in vivo
[25] = Cmax in Beagle dog at 2 mg/kg, iv; type: ADME, organism-based, Canis lupus familiaris; parameters: dose 2 mg/kg, route intravenous; settings: in vivo
[26] = Tmax in high fat diet fed Beagle dog at 20 mg/kg, po; type: ADME, organism-based, Canis lupus familiaris; parameters: dose 20 mg/kg, route oral; settings: in vivo
[27] = Cmax in CD-1 mouse plasma at 40 mg/kg, po; type: ADME, organism-based; parameters: dose 40 mg/kg, route oral; how it was run: as §1
[28] = Half life in Sprague-Dawley rat at 1 mg/kg, iv; type: ADME, organism-based; parameters: dose 1 mg/kg, route intravenous; settings: in vivo
[29] = AUC (0 to 24 hrs) in Sprague-Dawley rat at 1 mg/kg, iv; type: ADME, organism-based; parameters: time < 24 hr, dose 1 mg/kg, route intravenous; settings: plasma
Salmonella typhimurium [30] = assay: Induction of mutagenesis in Salmonella Typhimurium TA100 in presence of rat liver S9 fraction by Ames test; type: toxicity, organism-based; settings: salmonella enterica subsp. enterica serovar typhimurium; how it was run: as §2
[31] = Metabolic stability of the compound in human liver microsomes assessed as compound remaining after 1 hr; type: ADME, Microsome; settings: read-out: Stability; how it was run: as §3
[32] = Plasma protein binding in human at 10 uM; type: ADME, cell-free; settings: read-out: PPB (converted)
How it was run: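 Human plasma protein binding measured by equilibrium dialysis, with overnight incubation of compound at 10 μM containing 1% DMSO.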

[33] = Tmax in Sprague-Dawley rat at 1 mg/kg, iv; type: ADME, organism-based; parameters: dose 1 mg/kg, route intravenous; settings: in vivo
[34] = Oral bioavailability in Beagle dog at 20 mg/kg; type: ADME, organism-based, Canis lupus familiaris; settings: in vivo
[35] = Tmax in Beagle dog at 20 mg/kg, po; type: ADME, organism-based, Canis lupus familiaris; parameters: dose 20 mg/kg, route oral; settings: in vivo
[36] = AUC (0 to infinity) in CD-1 mouse lung at 40 mg/kg, po; type: ADME, organism-based; parameters: dose 40 mg/kg, route oral, time infinity; how it was run: as §1
Salmonella typhimurium [37] = assay: Induction of mutagenesis in Salmonella Typhimurium TA100 in absence of rat liver S9 fraction by Ames test; type: toxicity, organism-based; settings: salmonella enterica subsp. enterica serovar typhimurium; how it was run: as §2
[38] = tested on: Mycobacterium tuberculosis; assay: Antimicrobial activity against Mycobacterium tuberculosis infected in chronic BALB/c mouse infection model assessed as fold reduction in lung CFU at 30 mg/kg, po administered daily 5 days a week for 8 weeks starting 50 days post-infection; type: functional
How it was run: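 Chronic infection model: groups of 7 M. tb-infected BALB/c mice given 30 mg/kg orally, daily 5 days/week for 8 weeks, starting about 50 days postinfection. Lung CFU reduction expressed relative to the reference drug.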

[39] = Cmax in Beagle dog at 20 mg/kg, po; type: ADME, organism-based, Canis lupus familiaris; parameters: dose 20 mg/kg, route oral; settings: in vivo
[40] = Cmax in CD-1 mouse lung at 40 mg/kg, po; type: ADME, organism-based; parameters: dose 40 mg/kg, route oral; how it was run: as §1
[41] = Half life in Beagle dog at 20 mg/kg, po; type: ADME, organism-based, Canis lupus familiaris; parameters: dose 20 mg/kg, route oral; settings: in vivo
[42] = Cmax in Sprague-Dawley rat at 1 mg/kg, iv; type: ADME, organism-based; parameters: dose 1 mg/kg, route intravenous; settings: in vivo

O=C(N[C@@H]1COc2nc([N+](=O)[O-])cn2C1)Oc1ccc(OC(F)(F)F)cc1
Stability [1]: Unstable

O=C(O[C@@H]1COc2nc([N+](=O)[O-])cn2C1)N1CCN(c2ccc(OC(F)(F)F)cc2)CC1
AUC(0-t) at 72 h [2]: 232000 ng·h/mL
logP [3]: 2.82
AUC(0-inf) [4]: 53400 ng·h/mL
solubility kinetic [5]: 17 µg/mL (≈ 37.2 µM)
half-life [6]: 28 h
bioavailability [7]: 57%
Tmax [8]: 5 h
AUC(0-t) at 72 h [9]: 182000 ng·h/mL
solubility thermodynamic [10]: 33 µM (≈ 15.1 µg/mL)
Activity (Salmonella typhimurium [11]): Non-toxic
Cmax [12]: 5200 ng/mL
IC50 [13]: > 30 µM
half-life [14]: 30 h
solubility thermodynamic [15]: 169 µM (≈ 77.3 µg/mL)
half-life [16]: 10.5 h
fold change (FC) [17]: 5.2
Activity (Salmonella typhimurium [18]): Non-toxic
AUC(0-t) at 72 h [19]: 27600 ng·h/mL
remaining at 1 h [20]: 85%
half-life [21]: 10.5 h
Tmax [22]: 0.5 h
AUC(0-t) at 24 h [23]: 67400 ng·h/mL
Cmax [24]: 4400 ng/mL
Cmax [25]: 1700 ng/mL
Tmax [26]: 12 h
Cmax [27]: 2500 ng/mL
half-life [28]: 8.3 h
AUC(0-t) at 24 h [29]: 5930 ng·h/mL
Activity (Salmonella typhimurium [30]): Non-toxic
remaining at 1 h [31]: 82%
fraction unbound at 10 µM [32]: 0.09
Tmax [33]: 4.98 min
bioavailability [34]: 84%
Tmax [35]: 8 h
AUC(0-inf) [36]: 169000 ng·h/mL
Activity (Salmonella typhimurium [37]): Non-toxic
fold change (FC) [38]: 0.92
Cmax [39]: 5800 ng/mL
Cmax [40]: 11700 ng/mL
half-life [41]: 29 h
Cmax [42]: 700 ng/mL

Source: ChEMBL document CHEMBL1944507, “Structure-activity relationships for amide-, carbamate-, and urea-linked analogues of the tuberculosis drug (6S)-2-nitro-6-{[4-(trifluoromethoxy)benzyl]oxy}-6,7-dihydro-5H-imidazo[2,1-b][1,3]oxazine (PA-824)” (J Med Chem, 2012)
